In ChEMBL document CHEMBL5260808, “Design of Phthalazinone Amide Histamine H1 Receptor Antagonists for Use in Rhinitis” (ACS Med Chem Lett, 2017):
The source made the active and inactive calls. The calls are words filed in the database; no cut-off is given here.

Experiments:
[1] = Volume of distribution at steady state in CD Sprague-Dawley rat at 3 mg/kg, po and 1 mg/kg, iv; type: ADME, organism-based; details: in vivo
In short: (§1)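 Male CD Sprague–Dawley rats and Beagle dogs. Solution in H2O–PEG200–DMSO (50:45:5), given iv at 1 mg/kg, and po at 3 mg/kg (rat) or 2 mg/kg (dog). Vss and elimination half-life derived after iv dosing.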

[2] = Elimination half life in CD Sprague-Dawley rat at 3 mg/kg, po and 1 mg/kg, iv; type: ADME, organism-based; details: in vivo, read-out: beta t1/2 (converted); in short: as §1
[3] = Elimination half life in Beagle dog at 2 mg/kg, po and 1 mg/kg, iv; type: ADME, organism-based, Canis lupus familiaris; details: in vivo, read-out: beta t1/2 (converted); in short: as §1
[4] = Volume of distribution at steady state in Beagle dog at 2 mg/kg, po and 1 mg/kg, iv; type: ADME, organism-based, Canis lupus familiaris; details: in vivo; in short: as §1
[5] = Distribution coefficient, log D of compound in n-octanol and phosphate buffered saline at pH 7.4 by HPLC analysis; type: physicochemical
[6] = Ratio of drug level in rat brain to blood at 1 mg/kg, iv bolus dose measured after 5 mins
[7] = Drug uptake in rat brain at 1 mg/kg, iv bolus dose; type: ADME, organism-based; details: in vivo
In short: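 Rats given a 1 mg/kg intravenous bolus. Brain and blood sampled at 5 min; brain–blood ratio and brain concentration determined, n = 3.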

Cavia porcellus [8] = assay: Antihistamine activity against conscious unrestrained ovalbumin and aluminum hydroxide sensitized guinea pigs assessed as inhibition of histamine-induced nasal congestion by measuring time duration of action at 1 mg/ml, intranasal measured after 1 to 24 hrs; type: functional; details: time 1-24 hrs
In short: (§2)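 Guinea pigs dosed intranasally with a 1 mg/mL solution (25 μL/nostril). Bilateral histamine challenge (15 or 10 mM, 25 μL/nostril, light isoflurane anesthesia) given 1 and 24 h after dosing. […] Comparison with vehicle-pretreated/histamine-challenged controls; mean ± SEM, n = 16–27 per group; p < 0.05.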

[9] = target: Voltage-gated inwardly rectifying potassium channel KCNH2 (Homo sapiens, UniProt Q12809); assay: Displacement of [3H]dofetilide from human ERG expressed in CHO-K1 cell membrane measured after 45 mins by topcount scintillation counting method; type: toxicity, cell membranes
Sequence of Voltage-gated inwardly rectifying potassium channel KCNH2 (Q12809 whole entry): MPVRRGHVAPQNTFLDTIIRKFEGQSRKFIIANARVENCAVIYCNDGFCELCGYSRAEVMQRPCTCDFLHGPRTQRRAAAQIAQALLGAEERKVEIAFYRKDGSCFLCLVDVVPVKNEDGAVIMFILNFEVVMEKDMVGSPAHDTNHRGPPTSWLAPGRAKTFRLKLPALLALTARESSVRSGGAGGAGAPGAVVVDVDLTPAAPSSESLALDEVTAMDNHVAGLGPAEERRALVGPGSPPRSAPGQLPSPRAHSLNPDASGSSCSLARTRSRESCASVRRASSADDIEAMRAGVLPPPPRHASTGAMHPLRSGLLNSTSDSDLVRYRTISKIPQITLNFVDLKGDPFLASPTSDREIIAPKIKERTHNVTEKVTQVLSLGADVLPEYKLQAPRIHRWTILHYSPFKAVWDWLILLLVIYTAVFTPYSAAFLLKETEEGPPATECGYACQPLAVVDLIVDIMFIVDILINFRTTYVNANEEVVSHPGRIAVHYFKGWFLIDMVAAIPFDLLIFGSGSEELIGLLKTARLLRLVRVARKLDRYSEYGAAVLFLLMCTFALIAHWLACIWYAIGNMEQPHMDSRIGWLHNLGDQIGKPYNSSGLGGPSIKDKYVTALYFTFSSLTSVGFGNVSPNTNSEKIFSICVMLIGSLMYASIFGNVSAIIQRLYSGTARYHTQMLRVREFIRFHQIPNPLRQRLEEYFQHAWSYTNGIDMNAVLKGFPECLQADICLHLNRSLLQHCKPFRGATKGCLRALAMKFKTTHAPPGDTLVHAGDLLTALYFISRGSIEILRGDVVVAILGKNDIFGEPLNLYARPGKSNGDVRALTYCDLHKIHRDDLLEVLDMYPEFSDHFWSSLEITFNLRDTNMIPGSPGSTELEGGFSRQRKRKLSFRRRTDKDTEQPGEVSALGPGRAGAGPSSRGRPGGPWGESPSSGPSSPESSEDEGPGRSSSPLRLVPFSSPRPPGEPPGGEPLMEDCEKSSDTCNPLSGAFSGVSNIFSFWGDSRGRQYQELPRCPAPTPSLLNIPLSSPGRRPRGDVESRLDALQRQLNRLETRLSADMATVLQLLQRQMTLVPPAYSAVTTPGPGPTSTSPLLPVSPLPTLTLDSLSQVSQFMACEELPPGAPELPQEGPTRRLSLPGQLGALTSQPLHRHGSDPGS

[10] = target: T1, Alpha-1A adrenergic receptor (Homo sapiens, UniProt P35348); assay: Antagonist activity against recombinant human adrenergic alpha1A receptor expressed in Rat1 cells incubated for 30 mins by FLIPR analysis; type: cell-based
T1 sequence (P35348 whole entry): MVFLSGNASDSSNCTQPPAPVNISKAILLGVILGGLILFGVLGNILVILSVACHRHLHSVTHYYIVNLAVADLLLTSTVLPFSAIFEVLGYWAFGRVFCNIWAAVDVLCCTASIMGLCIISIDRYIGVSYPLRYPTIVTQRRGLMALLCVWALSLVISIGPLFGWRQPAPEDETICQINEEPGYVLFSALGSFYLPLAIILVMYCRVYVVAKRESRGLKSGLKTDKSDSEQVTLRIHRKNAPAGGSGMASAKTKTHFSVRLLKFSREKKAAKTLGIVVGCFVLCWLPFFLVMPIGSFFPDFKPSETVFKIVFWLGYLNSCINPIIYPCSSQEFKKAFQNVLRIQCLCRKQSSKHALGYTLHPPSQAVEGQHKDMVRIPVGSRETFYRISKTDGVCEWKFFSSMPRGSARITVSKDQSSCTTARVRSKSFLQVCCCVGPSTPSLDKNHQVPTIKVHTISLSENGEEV
In short: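 Human α1A or α1B adrenoceptor in fibroblast cells. Plate-based calcium imaging.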

Histamine H1 receptor [11] = target: T2, Histamine H1 receptor (Homo sapiens, UniProt P35367); assay: Antagonist potency at human H1 receptor; details: read-out: pA2 (converted)
T2 sequence (P35367 whole entry): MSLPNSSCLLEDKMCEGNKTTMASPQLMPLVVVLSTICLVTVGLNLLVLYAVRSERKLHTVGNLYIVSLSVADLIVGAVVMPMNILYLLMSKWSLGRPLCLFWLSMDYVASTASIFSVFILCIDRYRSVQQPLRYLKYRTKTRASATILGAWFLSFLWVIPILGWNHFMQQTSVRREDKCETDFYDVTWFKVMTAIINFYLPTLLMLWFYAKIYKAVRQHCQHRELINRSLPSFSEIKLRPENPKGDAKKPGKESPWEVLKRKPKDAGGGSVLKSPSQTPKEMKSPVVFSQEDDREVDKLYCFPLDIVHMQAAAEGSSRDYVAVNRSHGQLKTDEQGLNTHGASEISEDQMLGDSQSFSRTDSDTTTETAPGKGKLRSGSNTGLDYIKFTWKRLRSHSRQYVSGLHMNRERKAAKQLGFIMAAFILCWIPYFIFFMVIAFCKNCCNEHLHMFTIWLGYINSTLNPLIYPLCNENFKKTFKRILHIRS

Histamine H1 receptor [12] = target: T2, Histamine H1 receptor; assay: Antagonist activity against recombinant human H1 receptor expressed in CHO cells incubated for 30 mins by FLIPR analysis; type: cell-based
[13] = target: T3, Alpha-1B adrenergic receptor (Homo sapiens, UniProt P35368); assay: Antagonist activity against recombinant human adrenergic alpha1B receptor expressed in CHO cells incubated for 30 mins by FLIPR analysis; type: cell-based
T3 sequence (P35368 whole entry): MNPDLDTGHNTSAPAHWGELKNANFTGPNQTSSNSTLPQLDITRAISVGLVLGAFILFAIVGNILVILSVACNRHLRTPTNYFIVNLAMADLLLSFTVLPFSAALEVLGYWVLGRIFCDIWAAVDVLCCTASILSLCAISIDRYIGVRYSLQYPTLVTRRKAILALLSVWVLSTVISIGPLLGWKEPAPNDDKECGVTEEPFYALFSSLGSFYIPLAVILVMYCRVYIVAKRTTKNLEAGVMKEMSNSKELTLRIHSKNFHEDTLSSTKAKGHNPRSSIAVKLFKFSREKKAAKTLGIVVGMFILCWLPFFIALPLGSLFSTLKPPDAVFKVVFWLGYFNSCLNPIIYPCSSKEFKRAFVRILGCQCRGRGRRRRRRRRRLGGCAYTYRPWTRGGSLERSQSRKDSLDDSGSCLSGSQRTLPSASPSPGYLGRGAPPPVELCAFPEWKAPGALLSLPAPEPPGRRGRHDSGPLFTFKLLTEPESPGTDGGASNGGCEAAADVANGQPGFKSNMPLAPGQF

Cavia porcellus [14] = assay: Antihistamine activity against conscious unrestrained ovalbumin and aluminum hydroxide sensitized guinea pigs assessed as inhibition of histamine-induced nasal congestion at 1 mg/ml, intranasal measured after 1 to 24 hrs relative to control; type: functional, organism-based; details: time 1-24 hrs; in short: as §2
[15] = target: 5-hydroxytryptamine receptor 2A (Homo sapiens) (UniProt P28223); assay: Inhibition of human 5-HT2A receptor at 1 uM relative to control
Sequence of 5-hydroxytryptamine receptor 2A (Homo sapiens) (P28223 whole entry): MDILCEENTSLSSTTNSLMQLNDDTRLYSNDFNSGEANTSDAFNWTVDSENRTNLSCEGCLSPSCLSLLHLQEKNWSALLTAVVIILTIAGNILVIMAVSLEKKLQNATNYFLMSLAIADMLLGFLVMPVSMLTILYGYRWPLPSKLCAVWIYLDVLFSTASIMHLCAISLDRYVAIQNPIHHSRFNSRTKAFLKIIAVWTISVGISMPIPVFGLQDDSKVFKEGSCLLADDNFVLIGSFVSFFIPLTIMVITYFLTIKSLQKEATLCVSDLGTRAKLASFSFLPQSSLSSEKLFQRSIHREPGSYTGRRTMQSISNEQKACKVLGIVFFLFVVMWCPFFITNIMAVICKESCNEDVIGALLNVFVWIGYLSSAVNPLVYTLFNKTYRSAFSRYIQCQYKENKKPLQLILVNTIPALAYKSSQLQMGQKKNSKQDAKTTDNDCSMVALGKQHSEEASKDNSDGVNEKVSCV

[16] = target: 5-hydroxytryptamine receptor 6 (Homo sapiens) (UniProt P50406); assay: Inhibition of human 5-HT6 receptor at 1 uM relative to control
Sequence of 5-hydroxytryptamine receptor 6 (Homo sapiens) (P50406 whole entry): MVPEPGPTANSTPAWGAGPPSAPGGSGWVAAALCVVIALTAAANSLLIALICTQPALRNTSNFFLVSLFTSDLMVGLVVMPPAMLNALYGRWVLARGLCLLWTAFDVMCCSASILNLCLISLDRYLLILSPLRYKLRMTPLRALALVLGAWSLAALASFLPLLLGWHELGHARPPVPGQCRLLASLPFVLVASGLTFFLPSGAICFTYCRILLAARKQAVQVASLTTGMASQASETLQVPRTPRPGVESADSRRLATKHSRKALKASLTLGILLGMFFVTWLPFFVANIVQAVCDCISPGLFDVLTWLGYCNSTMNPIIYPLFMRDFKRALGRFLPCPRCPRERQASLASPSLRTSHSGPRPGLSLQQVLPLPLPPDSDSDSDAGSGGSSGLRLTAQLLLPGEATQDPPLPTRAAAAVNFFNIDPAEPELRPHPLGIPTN

[17] = target: D(2) dopamine receptor (Homo sapiens) (UniProt P14416); assay: Inhibition of human dopamine D2S receptor at 1 uM relative to control
Sequence of D(2) dopamine receptor (Homo sapiens) (P14416 whole entry): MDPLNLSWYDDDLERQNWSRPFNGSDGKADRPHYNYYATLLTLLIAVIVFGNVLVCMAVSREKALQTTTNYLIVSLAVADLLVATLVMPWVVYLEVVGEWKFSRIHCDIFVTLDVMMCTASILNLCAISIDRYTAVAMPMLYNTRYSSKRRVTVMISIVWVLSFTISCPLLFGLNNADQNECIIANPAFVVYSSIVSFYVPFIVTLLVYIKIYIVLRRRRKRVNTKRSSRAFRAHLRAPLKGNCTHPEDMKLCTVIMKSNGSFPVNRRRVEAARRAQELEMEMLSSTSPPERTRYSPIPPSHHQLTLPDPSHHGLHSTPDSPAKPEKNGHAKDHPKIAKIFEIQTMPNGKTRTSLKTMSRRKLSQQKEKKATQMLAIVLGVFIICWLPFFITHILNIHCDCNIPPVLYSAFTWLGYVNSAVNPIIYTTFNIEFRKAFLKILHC

[18] = target: D(1A) dopamine receptor (Homo sapiens) (UniProt P21728); assay: Inhibition of human dopamine D1 receptor at 1 uM relative to control
Sequence of D(1A) dopamine receptor (Homo sapiens) (P21728 whole entry): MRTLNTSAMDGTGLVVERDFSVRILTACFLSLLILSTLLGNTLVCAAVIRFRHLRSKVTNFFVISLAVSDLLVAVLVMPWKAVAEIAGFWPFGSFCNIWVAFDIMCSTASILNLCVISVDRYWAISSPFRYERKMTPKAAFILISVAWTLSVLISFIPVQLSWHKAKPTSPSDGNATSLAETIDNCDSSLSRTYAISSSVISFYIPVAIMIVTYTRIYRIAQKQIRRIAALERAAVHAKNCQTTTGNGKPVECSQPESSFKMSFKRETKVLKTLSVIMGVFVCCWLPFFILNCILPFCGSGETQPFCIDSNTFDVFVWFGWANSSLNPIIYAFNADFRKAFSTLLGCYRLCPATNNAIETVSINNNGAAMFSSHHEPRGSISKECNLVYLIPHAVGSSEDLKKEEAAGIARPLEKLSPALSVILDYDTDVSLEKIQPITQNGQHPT

[19] = target: 5-hydroxytryptamine receptor 7 (Homo sapiens) (UniProt P34969); assay: Inhibition of human 5-HT7 receptor at 1 uM relative to control
Sequence of 5-hydroxytryptamine receptor 7 (Homo sapiens) (P34969 whole entry): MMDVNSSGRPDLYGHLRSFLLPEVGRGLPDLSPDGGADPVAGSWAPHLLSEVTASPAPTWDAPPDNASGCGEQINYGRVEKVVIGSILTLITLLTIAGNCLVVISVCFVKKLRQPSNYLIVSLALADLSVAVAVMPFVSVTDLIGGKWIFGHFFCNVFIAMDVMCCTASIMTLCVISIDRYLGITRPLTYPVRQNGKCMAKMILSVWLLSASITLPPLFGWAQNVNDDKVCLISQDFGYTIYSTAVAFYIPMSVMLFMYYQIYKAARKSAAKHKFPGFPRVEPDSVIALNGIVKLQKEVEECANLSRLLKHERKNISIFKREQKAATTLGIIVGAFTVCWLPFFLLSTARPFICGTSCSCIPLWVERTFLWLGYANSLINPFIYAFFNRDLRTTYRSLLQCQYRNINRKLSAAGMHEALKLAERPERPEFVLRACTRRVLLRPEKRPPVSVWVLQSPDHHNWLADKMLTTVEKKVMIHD

[20] = Elimination in iv dosed dog urine; type: ADME, organism-based, Canis lupus familiaris; details: read-out: Drug excretion
In short: (§3)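 Beagle dogs dosed iv at 1 mg/kg, or subcutaneously in one dog. Parent compound measured in urine.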

[21] = Drug metabolism in dog liver microsomes assessed as rate of metabolism; type: ADME, Canis lupus familiaris
[22] = Drug absorption into hepatic portal vein of CD Sprague-Dawley rat at 3 mg/kg, po; type: ADME, organism-based; details: read-out: Drug absorption
In short: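 Male CD Sprague–Dawley rats dosed orally at 3 mg/kg. Absorption measured into the hepatic portal vein.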

[23] = Drug metabolism in human hepatocytes assessed as metabolite formation at 10 uM measured after 3 hrs by LC-MS/MS analysis; type: ADME, cell-based, Hepatocyte
In short: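 Cryopreserved human hepatocytes incubated with compound (10 μM initial) for 3 h. Metabolites detected and profiled by LC–MS/MS.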

[24] = Elimination in sc dosed dog urine; type: ADME, organism-based, Canis lupus familiaris; details: read-out: Drug excretion; in short: as §3
[25] = Drug metabolism in human liver microsomes assessed as rate of metabolism; type: ADME
[26] = Drug metabolism in mouse liver microsomes assessed as rate of metabolism; type: ADME
[27] = Drug metabolism in monkey intestinal microsomes assessed as rate of metabolism; type: ADME, Macaca mulatta, Intestine; details: rhesus monkey
In short: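 Intestinal microsomes from monkey; in vitro rate of metabolism given in mL/min/g.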

[28] = Drug metabolism in rat liver microsomes assessed as rate of metabolism; type: ADME
[29] = Oral bioavailability in CD Sprague-Dawley rat at 300 mg/kg; type: ADME, organism-based; details: in vivo
In short: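 Male CD Sprague–Dawley rats dosed orally at 300 mg/kg. Vehicle was H2O–PEG200–DMSO (50:45:5). Oral bioavailability determined from blood concentrations.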

[30] = Bioavailability in human; type: ADME, organism-based; details: in vivo

SMILES	logD [5]	IC50 [9]	Ki [10]	Kb (Histamine H1 receptor [11])	Ki (Histamine H1 receptor [12])	Ki [13]	also measured
COCCCC(=O)NCCN1CCC[C@@H]1Cn1nc(Cc2ccc(Cl)cc2)c2ccccc2c1=O.O=C(O)C(F)(F)F	3.5						Vdss [1]: 0.7 L/kg; half-life [2]: 12 min; half-life [3]: 30 min; Vdss [4]: 1.1 L/kg; Kp at 5 min [6]: 0.18; Drug uptake [7]: 121 ng/g; Time (Cavia porcellus [8]): <48 h
CC(C)C(=O)NCCN1CCC[C@@H]1Cn1nc(Cc2ccc(Cl)cc2)c2ccccc2c1=O	3.2	398 nM	3.98 nM	0.132 nM	3.98 nM	63.1 nM	
COCCC(=O)NCCN1CCC[C@@H]1Cn1nc(Cc2ccc(Cl)cc2)c2ccccc2c1=O	3.2	398 nM	7.94 nM	0.501 nM	0.794 nM	63.1 nM	
CCC(=O)NCCN1CCC[C@@H]1Cn1nc(Cc2ccc(Cl)cc2)c2ccccc2c1=O	3.4	200 nM	15.8 nM	0.251 nM	0.631 nM	15.8 nM	
COCCNC(=O)CCCN1CCC[C@@H]1Cn1nc(Cc2ccc(Cl)cc2)c2ccccc2c1=O	2.5	39.8 nM	6.31 nM	0.501 nM	0.794 nM	10 nM	
COCC(=O)NCCN1CCC[C@@H]1Cn1nc(Cc2ccc(Cl)cc2)c2ccccc2c1=O	3.1	200 nM	50.1 nM	0.2 nM	1.26 nM	31.6 nM	
CCCC(=O)NCCN1CCC[C@@H]1Cn1nc(Cc2ccc(Cl)cc2)c2ccccc2c1=O	3.7	63.1 nM	31.6 nM	0.631 nM	0.794 nM	79.4 nM	
COCCCC(=O)NCCN1CCC[C@@H]1Cn1nc(Cc2ccc(Cl)cc2)c2ccccc2c1=O							Activity (Cavia porcellus [14]): Active; inhibition [15]: > 50%; inhibition [16]: > 50%; inhibition [17]: > 50%; inhibition [18]: > 50%; inhibition [19]: > 50%
COCCCC(=O)N(C)CCN1CCC[C@@H]1Cn1nc(Cc2ccc(Cl)cc2)c2ccccc2c1=O	3.5	398 nM	31.6 nM	0.1 nM	3.16 nM	126 nM	
COCCCC(=O)NCCN1CCC[C@@H]1Cn1nc(Cc2ccc(Cl)cc2)c2ccccc2c1=O.Cl							dose excreted [20]: < 3%; Drug metabolism [21]: 12 mL/min/g; Fa [22]: 3%; Drug metabolism [23]: Metabolite_Detected; dose excreted [24]: < 3%; Drug metabolism [25]: 25 mL/min/g; Drug metabolism [26]: 50 mL/min/g; CLint scaled [27]: > 50 mL/min/g; Drug metabolism [28]: 50 mL/min/g; bioavailability [29]: < 3%; Time (Cavia porcellus [8]): <48 h
O=C(NCCN1CCC[C@@H]1Cn1nc(Cc2ccc(Cl)cc2)c2ccccc2c1=O)C1CCCC1	3.9	50.1 nM	79.4 nM	0.316 nM	3.98 nM	79.4 nM	
O=C(NCCN1CCC[C@@H]1Cn1nc(Cc2ccc(Cl)cc2)c2ccccc2c1=O)C1CCOCC1	3.3	794 nM	200 nM	0.794 nM	10 nM		
CCCNC(=O)CCCN1CCC[C@@H]1Cn1nc(Cc2ccc(Cl)cc2)c2ccccc2c1=O	3.3	1.58 nM	10 nM	0.158 nM	5.01 nM	31.6 nM	
CN1CCCC(n2nc(Cc3ccc(Cl)cc3)c3ccccc3c2=O)CC1 (stereo unspecified) [AZELASTINE]	2.3						bioavailability [30]: 40%
